According to ChEMBL document CHEMBL1136257, “New highly active taxoids from 9beta-dihydrobaccatin-9,10-acetals. Part 3” (Bioorg Med Chem Lett, 2003):
In brackets after ≈: the same amount, converted by molar mass. Values belong to the molecule of their own block, whether it stands above or below them.

Tests used:
Mus musculus [1] = assay: Maximum rate of body weight loss was determined in mice inoculated with B16 melanoma BL6 cells sc at a dose 600 mg/kg by peroral administration; type: functional; details: route oral
How it was run: (§1)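 On day 0, B16 melanoma BL6 cells (cultured line) were implanted subcutaneously into C57BL/6 mice, six per group. A single iv or oral dose was given on day 4, and body weight was followed. BWLmax (%) is the maximum rate of body weight loss; a value below 0 means no loss.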

[2] = Solubility in water using UV assay; type: physicochemical
P388 = assay: Cytotoxic activity against mouse leukemia P388 cell line; type: functional
How it was run: (§2)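 Growth inhibition (IC50) of mouse leukemia P388 and human lung cancer PC-6 and PC-12 cells after 72 h continuous exposure to compound; IC50 taken as the concentration giving 50% growth inhibition.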

[3] = Solubility of compound in JP1 at pH 1.2 using UV assay; type: physicochemical; details: JP1, pH 1.2
Mus musculus [4] = assay: Mortality was determined in mice inoculated with B16 melanoma BL6 cells sc at a dose 600 mg/kg by peroral administration; 0/6; type: functional; details: route oral
PC-6 = assay: Cytotoxic activity against human lung cancer PC-6 cell line; type: functional; how it was run: as §2
Mus musculus [5] = assay: Mean tumor weight was determined in mice inoculated with B16 melanoma BL6 cells sc at a dose 600 mg/kg po [IR (%) = (1-TWt/TWc)*100]; type: functional
How it was run: (§3)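 C57BL/6 mice (six per group) received subcutaneous B16 melanoma BL6 cells on day 0 and a single iv or oral dose on day 4. Tumors were excised and weighed on day 15. Inhibition rate IR (%) = (1 − mean treated tumor weight/mean control tumor weight) × 100.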

Mus musculus [6] = assay: Maximum rate of body weight loss was determined in mice inoculated with B16 melanoma BL6 cells sc at a dose 100 mg/kg by intravenous administration; type: functional; how it was run: as §1
[7] = Solubility of compound in JP2 at pH 6.8 using UV assay; type: physicochemical; details: JP2, pH 6.8
PC-12 = assay: Cytotoxic activity against human lung cancer PC-12 cell line
Mus musculus [8] = assay: Mean tumor weight was determined in mice inoculated with B16 melanoma BL6 cells sc at a dose 100 mg/kg iv [IR (%) = (1-TWt/TWc)*100]; type: functional; how it was run: as §3
Mus musculus [9] = assay: Mortality was determined in mice inoculated with B16 melanoma BL6 cells sc at a dose 100 mg/kg by intravenous administration; 0/6; type: functional
Mus musculus [10] = assay: Maximum rate of body weight loss was determined in mice inoculated with B16 melanoma BL6 cells sc at a dose 12 mg/kg by peroral administration; type: functional; details: route oral; how it was run: as §1
Mus musculus [11] = assay: Mean tumor weight was determined in mice inoculated with B16 melanoma BL6 cells sc at a dose 12 mg/kg po [IR (%) = (1-TWt/TWc)*100]; type: functional; how it was run: as §3
Mus musculus [12] = assay: Maximum rate of body weight loss was determined in mice inoculated with B16 melanoma BL6 cells sc at a dose 27 mg/kg by intravenous administration; type: functional; how it was run: as §1
Mus musculus [13] = assay: Mean tumor weight was determined in mice inoculated with B16 melanoma BL6 cells sc at a dose 27 mg/kg iv [IR (%) = (1-TWt/TWc)*100]; type: functional; how it was run: as §3
Mus musculus [14] = assay: Mean tumor weight was determined in mice inoculated with B16 melanoma BL6 cells sc at a dose 18 mg/kg iv [IR (%) = (1-TWt/TWc)*100]; type: functional; how it was run: as §3
Mus musculus [15] = assay: Maximum rate of body weight loss was determined in mice inoculated with B16 melanoma BL6 cells sc at a dose 27 mg/kg by peroral administration; type: functional; details: route oral; how it was run: as §1
Mus musculus [16] = assay: Mortality was determined in mice inoculated with B16 melanoma BL6 cells sc at a dose 27 mg/kg by intravenous administration; 0/6; type: functional
Mus musculus [17] = assay: Mean tumor weight was determined in mice inoculated with B16 melanoma BL6 cells sc at a dose 40.5 mg/kg po [IR (%) = (1-TWt/TWc)*100]; type: functional; how it was run: as §3
Mus musculus [18] = assay: Maximum rate of body weight loss was determined in mice inoculated with B16 melanoma BL6 cells sc at a dose 18 mg/kg by peroral administration; type: functional; details: route oral; how it was run: as §1
Mus musculus [19] = assay: Mortality was determined in mice inoculated with B16 melanoma BL6 cells sc at a dose 12 mg/kg by intravenous administration; 0/6; type: functional
Mus musculus [20] = assay: Maximum rate of body weight loss was determined in mice inoculated with B16 melanoma BL6 cells sc at a dose 18 mg/kg by intravenous administration; type: functional; how it was run: as §1
Mus musculus [21] = assay: Mean tumor weight was determined in mice inoculated with B16 melanoma BL6 cells sc at a dose 8 mg/kg iv [IR (%) = (1-TWt/TWc)*100]; type: functional; how it was run: as §3
Mus musculus [22] = assay: Mean tumor weight was determined in mice inoculated with B16 melanoma BL6 cells sc at a dose 12 mg/kg iv [IR (%) = (1-TWt/TWc)*100]; type: functional; how it was run: as §3
Mus musculus [23] = assay: Mortality was determined in mice inoculated with B16 melanoma BL6 cells sc at a dose 8 mg/kg by intravenous administration; 0/6; type: functional
Mus musculus [24] = assay: Mortality was determined in mice inoculated with B16 melanoma BL6 cells sc at a dose 27 mg/kg by peroral administration; 0/6; type: functional; details: route oral
Mus musculus [25] = assay: Mean tumor weight was determined in mice inoculated with B16 melanoma BL6 cells sc at a dose 27 mg/kg po [IR (%) = (1-TWt/TWc)*100]; type: functional; how it was run: as §3
Mus musculus [26] = assay: Mean tumor weight was determined in mice inoculated with B16 melanoma BL6 cells sc at a dose 18 mg/kg po [IR (%) = (1-TWt/TWc)*100]; type: functional; how it was run: as §3
Mus musculus [27] = assay: Mortality was determined in mice inoculated with B16 melanoma BL6 cells sc at a dose 12 mg/kg by peroral administration; 0/6; type: functional; details: route oral
Mus musculus [28] = assay: Mortality was determined in mice inoculated with B16 melanoma BL6 cells sc at a dose 18 mg/kg by intravenous administration; 0/6; type: functional
Mus musculus [29] = assay: Mortality was determined in mice inoculated with B16 melanoma BL6 cells sc at a dose 40.5 mg/kg by peroral administration; 0/6; type: functional; details: route oral
Mus musculus [30] = assay: Maximum rate of body weight loss was determined in mice inoculated with B16 melanoma BL6 cells sc at a dose 40.5 mg/kg by peroral administration; type: functional; details: route oral; how it was run: as §1
Mus musculus [31] = assay: Maximum rate of body weight loss was determined in mice inoculated with B16 melanoma BL6 cells sc at a dose 8 mg/kg by intravenous administration; type: functional; how it was run: as §1
Mus musculus [32] = assay: Mortality was determined in mice inoculated with B16 melanoma BL6 cells sc at a dose 18 mg/kg by peroral administration; 0/6; type: functional; details: route oral
Mus musculus [33] = assay: Maximum rate of body weight loss was determined in mice inoculated with B16 melanoma BL6 cells sc at a dose 12 mg/kg by intravenous administration; type: functional; how it was run: as §1

Compound: CC(=O)O[C@@]12CO[C@@H]1C[C@H](O)[C@@]1(C)C(=O)[C@H](O)C3=C(C)[C@@H](OC(=O)[C@H](O)[C@@H](NC(=O)OC(C)(C)C)c4ccccc4)C[C@@](O)([C@@H](OC(=O)c4ccccc4)[C@H]21)C3(C)C.O.O.O [DOCETAXEL]
BWLmax (Mus musculus [1]): <0%
solubility [2]: < 4 µg/mL
GI50 (P388): 0.78 ng/mL
solubility [3]: < 4 µg/mL
Mortality (Mus musculus [4]): 0
GI50 (PC-6): 0.41 ng/mL
IR (Mus musculus [5]): 6.2%
BWLmax (Mus musculus [6]): <0%
solubility [7]: < 4 µg/mL
GI50 (PC-12): 14.9 ng/mL
IR (Mus musculus [8]): 95.1%
Mortality (Mus musculus [9]): 0

Compound: CC(=O)O[C@@]12CO[C@@H]1CC[C@@]1(C)[C@@H]3O[C@H](CN4CCOCC4)O[C@@H]3C3=C(C)[C@@H](OC(=O)[C@](C)(O)[C@@H](NC(=O)c4ccccc4)c4ccccn4)C[C@@](O)([C@@H](OC(=O)c4ccccc4)[C@@H]12)C3(C)C
BWLmax (Mus musculus [10]): <0%
solubility [2]: < 4 µg/mL
IR (Mus musculus [11]): 23.4%
BWLmax (Mus musculus [12]): 2.4%
IR (Mus musculus [13]): 95.8%
GI50 (P388): 0.19 ng/mL (≈ 0.000206 µM)
IR (Mus musculus [14]): 89.8%
BWLmax (Mus musculus [15]): <0%
solubility [3]: > 1800 µg/mL
Mortality (Mus musculus [16]): 0
IR (Mus musculus [17]): 96.9%
BWLmax (Mus musculus [18]): <0%
GI50 (PC-6): 0.45 ng/mL (≈ 0.000487 µM)
Mortality (Mus musculus [19]): 0
BWLmax (Mus musculus [20]): <0%
IR (Mus musculus [21]): 61.3%
IR (Mus musculus [22]): 75.4%
Mortality (Mus musculus [23]): 0
Mortality (Mus musculus [24]): 0
IR (Mus musculus [25]): 91.3%
IR (Mus musculus [26]): 59.7%
solubility [7]: < 4 µg/mL
Mortality (Mus musculus [27]): 0
GI50 (PC-12): 0.57 ng/mL (≈ 0.000617 µM)
Mortality (Mus musculus [28]): 0
Mortality (Mus musculus [29]): 0
BWLmax (Mus musculus [30]): 4.1%
BWLmax (Mus musculus [31]): <0%
Mortality (Mus musculus [32]): 0
BWLmax (Mus musculus [33]): <0%

solubility [2]: < 4 µg/mL
solubility [3]: 1200 µg/mL (≈ 1330 µM)
solubility [7]: < 4 µg/mL
Compound: CC(=O)O[C@@]12CO[C@@H]1CC[C@@]1(C)[C@@H]3O[C@H](CN4CCOCC4)O[C@@H]3C3=C(C)[C@@H](OC(=O)[C@H](O)[C@@H](NC(=O)OC(C)(C)C)c4ccccc4)C[C@@](O)([C@@H](OC(=O)c4ccccc4)[C@@H]12)C3(C)C
GI50 (P388): 0.02 ng/mL (≈ 2.21e-05 µM)
GI50 (PC-6): 0.38 ng/mL (≈ 0.00042 µM)
GI50 (PC-12): 0.02 ng/mL (≈ 2.21e-05 µM)
